Test results: ChEMBL document CHEMBL4689842, “EUbOPEN Chemogenomics Library wave 1” (2021)

Tested on: Fibroblast
Assay: Multiplex assay against human fibroblast
Format: toxicity, cell-based
In short: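 At seeding, live cells were stained with Hoechst33342, BioTracker Green Microtubule Cytoskeleton Dye, MitoTracker Red and Annexin V Alexa Fluor 680. After compound addition they were imaged on a CQ1 microscope at 37°C and 5% CO2, and CellPathfinder machine-learning gating sorted them into Hoechst high-intensity objects or normal cells, with normal cells further split into healthy, pyknosed or fragmented nuclei and pyknosed cells into mitotic or apoptotic. Tubulin, mitochondrial-mass and membrane-permeability phenotypes are given as per cents of cells with healthy nuclei.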

[1] = 12 h, 1 µM, compound concentration 1 uM, replicate 1
[2] = 12 h, 1 µM, compound concentration 1 uM, replicate 2
[3] = 12 h, 10 µM, compound concentration 10 uM, replicate 1
[4] = 12 h, 10 µM, compound concentration 10 uM, replicate 2
[5] = 24 h, 1 µM, compound concentration 1 uM, replicate 1
[6] = 24 h, 1 µM, compound concentration 1 uM, replicate 2
[7] = 24 h, 10 µM, compound concentration 10 uM, replicate 1
[8] = 24 h, 10 µM, compound concentration 10 uM, replicate 2
[9] = 48 h, 1 µM, compound concentration 1 uM, replicate 1
[10] = 48 h, 1 µM, compound concentration 1 uM, replicate 2
[11] = 48 h, 10 µM, compound concentration 10 uM, replicate 1
[12] = 48 h, 10 µM, compound concentration 10 uM, replicate 2

## CNc1nc(NCc2ccc(NS(C)(=O)=O)cc2Cl)cc(-c2ccccn2)n1
[1]
  Population Apoptotic (%): 70%
  Population Fragmented Nuclei (%): 22%
  Population Healthy Nuclei (%): 41%
  Population Hoechst High Intensity Objects (%): 7%
  Population Membrane Permeable-Phenotype (%): 22%
  Population Mitochondria Different-Phenotype (%): 4%
  Population Mitotic Cells (%): 29%
  Population Normal (%): 92%
  Population Pyknosed Nuclei (%): 36%
  Population Tubulin-Different-Phenotype (%): 41%
  Total Cell Count: 164
[2]
  Population Apoptotic (%): 33%
  Population Fragmented Nuclei (%): 11%
  Population Healthy Nuclei (%): 82%
  Population Hoechst High Intensity Objects (%): 8%
  Population Membrane Permeable-Phenotype (%): 0%
  Population Mitochondria Different-Phenotype (%): 9%
  Population Mitotic Cells (%): 66%
  Population Normal (%): 91%
  Population Pyknosed Nuclei (%): 5%
  Population Tubulin-Different-Phenotype (%): 11%
  Total Cell Count: 61
[3]
  Population Apoptotic (%): 60%
  Population Fragmented Nuclei (%): 23%
  Population Healthy Nuclei (%): 39%
  Population Hoechst High Intensity Objects (%): 17%
  Population Membrane Permeable-Phenotype (%): 21%
  Population Mitochondria Different-Phenotype (%): 15%
  Population Mitotic Cells (%): 39%
  Population Normal (%): 82%
  Population Pyknosed Nuclei (%): 36%
  Population Tubulin-Different-Phenotype (%): 82%
  Total Cell Count: 142
[4]
  Population Apoptotic (%): 57%
  Population Fragmented Nuclei (%): 6%
  Population Healthy Nuclei (%): 81%
  Population Hoechst High Intensity Objects (%): 9%
  Population Membrane Permeable-Phenotype (%): 12%
  Population Mitochondria Different-Phenotype (%): 32%
  Population Mitotic Cells (%): 42%
  Population Normal (%): 90%
  Population Pyknosed Nuclei (%): 11%
  Population Tubulin-Different-Phenotype (%): 30%
  Total Cell Count: 56
[5]
  Population Apoptotic (%): 70%
  Population Fragmented Nuclei (%): 25%
  Population Healthy Nuclei (%): 53%
  Population Hoechst High Intensity Objects (%): 11%
  Population Membrane Permeable-Phenotype (%): 23%
  Population Mitochondria Different-Phenotype (%): 7%
  Population Mitotic Cells (%): 29%
  Population Normal (%): 88%
  Population Pyknosed Nuclei (%): 20%
  Population Tubulin-Different-Phenotype (%): 43%
  Total Cell Count: 169
[6]
  Population Apoptotic (%): 25%
  Population Fragmented Nuclei (%): 8%
  Population Healthy Nuclei (%): 85%
  Population Hoechst High Intensity Objects (%): 1%
  Population Membrane Permeable-Phenotype (%): 0%
  Population Mitochondria Different-Phenotype (%): 11%
  Population Mitotic Cells (%): 75%
  Population Normal (%): 98%
  Population Pyknosed Nuclei (%): 5%
  Population Tubulin-Different-Phenotype (%): 11%
  Total Cell Count: 67
[7]
  Population Apoptotic (%): 64%
  Population Fragmented Nuclei (%): 31%
  Population Healthy Nuclei (%): 46%
  Population Hoechst High Intensity Objects (%): 27%
  Population Membrane Permeable-Phenotype (%): 18%
  Population Mitochondria Different-Phenotype (%): 18%
  Population Mitotic Cells (%): 35%
  Population Normal (%): 72%
  Population Pyknosed Nuclei (%): 22%
  Population Tubulin-Different-Phenotype (%): 77%
  Total Cell Count: 174
[8]
  Population Apoptotic (%): 50%
  Population Fragmented Nuclei (%): 20%
  Population Healthy Nuclei (%): 66%
  Population Hoechst High Intensity Objects (%): 10%
  Population Membrane Permeable-Phenotype (%): 4%
  Population Mitochondria Different-Phenotype (%): 26%
  Population Mitotic Cells (%): 50%
  Population Normal (%): 89%
  Population Pyknosed Nuclei (%): 12%
  Population Tubulin-Different-Phenotype (%): 17%
  Total Cell Count: 71
[9]
  Population Apoptotic (%): 77%
  Population Fragmented Nuclei (%): 29%
  Population Healthy Nuclei (%): 63%
  Population Hoechst High Intensity Objects (%): 17%
  Population Membrane Permeable-Phenotype (%): 23%
  Population Mitochondria Different-Phenotype (%): 7%
  Population Mitotic Cells (%): 22%
  Population Normal (%): 82%
  Population Pyknosed Nuclei (%): 7%
  Population Tubulin-Different-Phenotype (%): 46%
  Total Cell Count: 155
[10]
  Population Apoptotic (%): 50%
  Population Fragmented Nuclei (%): 28%
  Population Healthy Nuclei (%): 69%
  Population Hoechst High Intensity Objects (%): 8%
  Population Membrane Permeable-Phenotype (%): 4%
  Population Mitochondria Different-Phenotype (%): 2%
  Population Mitotic Cells (%): 50%
  Population Normal (%): 91%
  Population Pyknosed Nuclei (%): 2%
  Population Tubulin-Different-Phenotype (%): 38%
  Total Cell Count: 105
[11]
  Population Apoptotic (%): 70%
  Population Fragmented Nuclei (%): 29%
  Population Healthy Nuclei (%): 61%
  Population Hoechst High Intensity Objects (%): 36%
  Population Membrane Permeable-Phenotype (%): 20%
  Population Mitochondria Different-Phenotype (%): 12%
  Population Mitotic Cells (%): 30%
  Population Normal (%): 63%
  Population Pyknosed Nuclei (%): 9%
  Population Tubulin-Different-Phenotype (%): 84%
  Total Cell Count: 168
[12]
  Population Apoptotic (%): 100%
  Population Fragmented Nuclei (%): 27%
  Population Healthy Nuclei (%): 71%
  Population Hoechst High Intensity Objects (%): 41%
  Population Membrane Permeable-Phenotype (%): 15%
  Population Mitochondria Different-Phenotype (%): 3%
  Population Mitotic Cells (%): 0%
  Population Normal (%): 58%
  Population Pyknosed Nuclei (%): 1%
  Population Tubulin-Different-Phenotype (%): 79%
  Total Cell Count: 203

## C=CC(=O)Nc1cc2c(Nc3ccc(F)c(Cl)c3)ncnc2cc1OCCCN1CCOCC1.Cl.Cl [CANERTINIB DIHYDROCHLORIDE]
[1]
  Population Apoptotic (%): 73%
  Population Fragmented Nuclei (%): 35%
  Population Healthy Nuclei (%): 53%
  Population Hoechst High Intensity Objects (%): 29%
  Population Membrane Permeable-Phenotype (%): 28%
  Population Mitochondria Different-Phenotype (%): 21%
  Population Mitotic Cells (%): 26%
  Population Normal (%): 70%
  Population Pyknosed Nuclei (%): 10%
  Population Tubulin-Different-Phenotype (%): 83%
  Total Cell Count: 198
[2]
  Population Apoptotic (%): 100%
  Population Fragmented Nuclei (%): 58%
  Population Healthy Nuclei (%): 35%
  Population Hoechst High Intensity Objects (%): 39%
  Population Membrane Permeable-Phenotype (%): 20%
  Population Mitochondria Different-Phenotype (%): 66%
  Population Mitotic Cells (%): 0%
  Population Normal (%): 60%
  Population Pyknosed Nuclei (%): 5%
  Population Tubulin-Different-Phenotype (%): 91%
  Total Cell Count: 110
[3]
  Population Apoptotic (%): 56%
  Population Fragmented Nuclei (%): 35%
  Population Healthy Nuclei (%): 45%
  Population Hoechst High Intensity Objects (%): 13%
  Population Mitotic Cells (%): 43%
  Population Normal (%): 86%
  Population Pyknosed Nuclei (%): 18%
  Population Tubulin-Different-Phenotype (%): 20%
  Total Cell Count: 227
[4]
  Population Apoptotic (%): 57%
  Population Fragmented Nuclei (%): 60%
  Population Healthy Nuclei (%): 31%
  Population Hoechst High Intensity Objects (%): 43%
  Population Membrane Permeable-Phenotype (%): 10%
  Population Mitochondria Different-Phenotype (%): 10%
  Population Mitotic Cells (%): 42%
  Population Normal (%): 56%
  Population Pyknosed Nuclei (%): 7%
  Population Tubulin-Different-Phenotype (%): 27%
  Total Cell Count: 160
[5]
  Population Apoptotic (%): 71%
  Population Fragmented Nuclei (%): 26%
  Population Healthy Nuclei (%): 38%
  Population Hoechst High Intensity Objects (%): 41%
  Population Membrane Permeable-Phenotype (%): 19%
  Population Mitochondria Different-Phenotype (%): 51%
  Population Mitotic Cells (%): 28%
  Population Normal (%): 58%
  Population Pyknosed Nuclei (%): 35%
  Population Tubulin-Different-Phenotype (%): 64%
  Total Cell Count: 137
[6]
  Population Apoptotic (%): 100%
  Population Fragmented Nuclei (%): 59%
  Population Healthy Nuclei (%): 26%
  Population Hoechst High Intensity Objects (%): 39%
  Population Membrane Permeable-Phenotype (%): 23%
  Population Mitochondria Different-Phenotype (%): 76%
  Population Mitotic Cells (%): 0%
  Population Normal (%): 60%
  Population Pyknosed Nuclei (%): 14%
  Population Tubulin-Different-Phenotype (%): 61%
  Total Cell Count: 81
[7]
  Population Apoptotic (%): 79%
  Population Fragmented Nuclei (%): 36%
  Population Healthy Nuclei (%): 50%
  Population Hoechst High Intensity Objects (%): 12%
  Population Membrane Permeable-Phenotype (%): 1%
  Population Mitochondria Different-Phenotype (%): 10%
  Population Mitotic Cells (%): 20%
  Population Normal (%): 87%
  Population Pyknosed Nuclei (%): 12%
  Population Tubulin-Different-Phenotype (%): 11%
  Total Cell Count: 220
[8]
  Population Apoptotic (%): 50%
  Population Fragmented Nuclei (%): 73%
  Population Healthy Nuclei (%): 20%
  Population Hoechst High Intensity Objects (%): 44%
  Population Membrane Permeable-Phenotype (%): 5%
  Population Mitochondria Different-Phenotype (%): 16%
  Population Mitotic Cells (%): 50%
  Population Normal (%): 55%
  Population Pyknosed Nuclei (%): 6%
  Population Tubulin-Different-Phenotype (%): 33%
  Total Cell Count: 159
